Published values from different studies.
Lines come from different studies, so protocols differ.
Observed: cell growth or viability

With `NS(=O)(=O)c1ccc(-n2nc(C(=O)NN=Cc3ccc(O)cc3)cc2-c2ccccc2)cc1` the IC50 was 19.7 µM (HT-29; fluorescence; 48 h).
`CC(=O)O[C@H]1C(=O)[C@@]2(C)[C@H]([C@H](OC(=O)c3ccccc3)[C@]3(O)C[C@H](OC(=O)[C@H](O)[C@@H](NC(=O)c4ccccc4)c4ccccc4)C(C)=C1C3(C)C)[C@]1(OC(C)=O)CO[C@@H]1C[C@@H]2O` gave an IC50 of 1.31 µM (LLC-PK1; MTT; 72 h).
The IC50 of `COc1cccc(-c2cc(NCc3ccc4c(c3)OCO4)nc(N)n2)c1` is reported as 0.0901 µM (A2780; 72 h).
With `C=CC(=O)N1CCC[C@@H](n2nc(-c3ccc(Oc4ccccc4)cc3)c3c(N)ncnc32)C1` the IC50 was 0.454 µM (SU-DHL-4; resazurin; 72 h).
`Cc1ccc(S(=O)(=O)n2cc(CN3CCN(c4ccc(C(=O)NO)cc4)CC3)c3ccccc32)cc1` gave an IC50 of 8.82 µM (LLC-PK1; 48 h).
The IC50 of `NS(=O)(=O)c1ccc(-n2nc(-c3nnc(CCl)o3)cc2-c2ccccc2)cc1` is reported as 29.5 µM (HT-29; fluorescence; 48 h).
With `CCOc1ccc(C=Nn2c(-c3ccccc3)nc3ccc(Cl)cc3c2=O)cc1` the IC50 was 136 µM (LLC-PK1; MTT; 72 h).
The IC50 of `NS(=O)(=O)c1ccc(-n2nc(C(=O)NN=Cc3ccccc3O)cc2-c2ccccc2)cc1` is reported as 20 µM (HT-29; fluorescence; 48 h).
With `CCOc1ccc(C=Nn2c(-c3ccccc3)nc3ccc(Cl)cc3c2=O)cc1O` the IC50 was 342 µM (LLC-PK1; MTT; 72 h).
`COc1cc(C=NNC(=O)c2cc(-c3ccccc3)n(-c3ccc(S(N)(=O)=O)cc3)n2)cc(OC)c1OC` has an IC50 of 26.3 µM (HT-29; fluorescence; 48 h).
`COc1cccc2c1C(=O)c1c(O)c3c(c(O)c1C2=O)C[C@@](O)(C(=O)CO)C[C@@H]3O[C@H]1C[C@H](N)[C@H](O)[C@H](C)O1` has an IC50 of 0.00506 µM (SU-DHL-4; 96 h).
`Cc1nn(-c2ccc(S(=O)(=O)N3CCN(C)CC3)cc2)c2nn3nnnc3nc12` gave an IC50 of 0.08 µM (HT-29; MTT).
With `O=c1c2cc(Cl)ccc2nc(-c2ccccc2)n1N=Cc1ccc(F)cc1` the IC50 was 86.7 µM (LLC-PK1; MTT; 72 h).
`O=C(NO)c1ccc(N2CCN(Cc3c[nH]c4ccccc34)CC2)cc1` gave an IC50 of 13.3 µM (LLC-PK1; 48 h).
For `CC(C)N=c1cc2n(-c3ccc(Cl)cc3)c3ccccc3nc-2cc1Nc1ccc(Cl)cc1`, the IC50 was 23.3 µg/mL (Caco-2; MTT; 24 h).
For `O=c1c2cc(Cl)ccc2nc(-c2ccccc2)n1N=Cc1ccc([N+](=O)[O-])cc1`, the IC50 was 115 µM (LLC-PK1; MTT; 72 h).
With `NS(=O)(=O)c1ccc(-n2nc(C(=O)NN=Cc3cccnc3)cc2-c2ccccc2)cc1` the IC50 was 32.3 µM (HT-29; fluorescence; 48 h).
For `COc1ccc(C=Nn2c(-c3ccccc3)nc3ccc(Cl)cc3c2=O)cc1OC`, the IC50 was 462 µM (LLC-PK1; MTT; 72 h).
`COc1cccc2c1C(=O)c1c(O)c3c(c(O)c1C2=O)C[C@@](O)(C(=O)CO)C[C@@H]3O[C@H]1C[C@H](N)[C@H](O)[C@H](C)O1` has an IC50 of 2.34 µM (LLC-PK1; 48 h).
With `CC(=NNC(=O)c1cc(-c2ccccc2)n(-c2ccc(S(N)(=O)=O)cc2)n1)c1ccc(Br)cc1` the IC50 was 37.2 µM (HT-29; fluorescence; 48 h).
